Reference: paper PMC4324418 (ACS Chemical Neuroscience, 2014)

Assays:
[1] = target: T1, rat M4 receptor (Rattus norvegicus, UniProt P08485); assay: Progressive fold-shift of ACh concentration-response curve; format: cell-based; conditions: operational model of allosterism
T1 sequence (P08485 1-478): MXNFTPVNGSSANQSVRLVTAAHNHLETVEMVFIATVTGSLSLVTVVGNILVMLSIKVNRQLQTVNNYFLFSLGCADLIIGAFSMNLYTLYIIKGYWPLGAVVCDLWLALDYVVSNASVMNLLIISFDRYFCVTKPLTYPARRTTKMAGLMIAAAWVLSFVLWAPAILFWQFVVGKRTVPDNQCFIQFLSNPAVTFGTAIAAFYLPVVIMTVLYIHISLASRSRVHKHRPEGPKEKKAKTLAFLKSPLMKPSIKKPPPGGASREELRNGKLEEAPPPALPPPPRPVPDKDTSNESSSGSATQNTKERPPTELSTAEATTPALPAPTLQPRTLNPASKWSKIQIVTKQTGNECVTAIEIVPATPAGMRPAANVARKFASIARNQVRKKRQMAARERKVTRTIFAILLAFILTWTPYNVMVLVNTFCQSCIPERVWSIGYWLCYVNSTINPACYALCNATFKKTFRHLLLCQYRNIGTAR

[2] = tested on: M4 KO mice; assay: MK-801-induced hyperlocomotion in M4 KO mice; format: in vivo, mouse
In short: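 Wild-type and M4 KO mice were habituated 90 min in a photobeam open field. They then received vehicle (10% Tween 80 IP), followed 30 min later by saline or MK-801 IP, and activity was recorded for 120 min. Distance traveled was binned per 5 min. Totals covered t = 120 to 240 min and were analyzed by ANOVA with Bonferroni post hoc tests.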

[3] = tested on: wild-type mice; assay: Rotarod; format: in vivo, mouse; conditions: 3–30 mg/kg IP, rotarod 20 rpm
In short: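 Mice received vehicle (10% Tween 80 in sterile water IP) or test compound (3–30 mg/kg IP). Sixty minutes later they were placed on the rotarod and latency to fall was measured. One-way ANOVA with Dunnett's test.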

[4] = tested on: human M5 receptor; assay: Calcium mobilization, selectivity; format: cell-based
In short: (§1)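 Cells were seeded at 15000/well in DMEM with 10% dialyzed FBS, 20 mM HEPES and 1 mM pyruvate, then cultured overnight at 37 °C/5% CO2. M2 and M4 lines were cotransfected with Gqi5. Cells were loaded with 1 μM Fluo-4AM (HBSS, 20 mM HEPES, 2.5 mM probenecid, pH 7.4) for 50 min at 37 °C. ACh was added 140 s after test compound. Calcium signal was expressed as % of the 10 μM ACh maximum.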

[5] = in vivo; conditions: male, Sprague-Dawley, rat, po, 3 mg/kg, Tmax,p
[6] = tested on: human M2 receptor; assay: Calcium mobilization, selectivity; format: cell-based
In short: as §1

[7] = tested on: wild-type mice; assay: Cue-dependent fear conditioning; format: in vivo, mouse; conditions: 3–30 mg/kg prior to the conditioning session
[8] = target: T2, guinea pig adenosine transporter (Cavia porcellus, UniProt H0V4R7); assay: Cerep panel, displacement of [3H]NTBI binding
T2 sequence (H0V4R7 1-461): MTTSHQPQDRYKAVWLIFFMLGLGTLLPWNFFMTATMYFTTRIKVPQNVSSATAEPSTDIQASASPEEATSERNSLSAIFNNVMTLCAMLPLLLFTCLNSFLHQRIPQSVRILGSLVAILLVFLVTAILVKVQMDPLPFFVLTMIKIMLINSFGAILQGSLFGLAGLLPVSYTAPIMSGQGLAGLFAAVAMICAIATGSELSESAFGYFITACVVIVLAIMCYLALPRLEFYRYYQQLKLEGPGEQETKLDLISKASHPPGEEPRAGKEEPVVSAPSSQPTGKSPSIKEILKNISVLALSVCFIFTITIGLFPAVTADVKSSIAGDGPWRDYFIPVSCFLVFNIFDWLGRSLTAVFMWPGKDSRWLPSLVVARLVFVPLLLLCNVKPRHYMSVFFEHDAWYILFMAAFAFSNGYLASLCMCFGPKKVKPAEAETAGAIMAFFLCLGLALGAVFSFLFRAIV

[9] = target: T3, human M4 (Homo sapiens, UniProt P08173); format: cell-based; conditions: maximum response as % of the Emax of ACh
T3 sequence (P08173 1-479): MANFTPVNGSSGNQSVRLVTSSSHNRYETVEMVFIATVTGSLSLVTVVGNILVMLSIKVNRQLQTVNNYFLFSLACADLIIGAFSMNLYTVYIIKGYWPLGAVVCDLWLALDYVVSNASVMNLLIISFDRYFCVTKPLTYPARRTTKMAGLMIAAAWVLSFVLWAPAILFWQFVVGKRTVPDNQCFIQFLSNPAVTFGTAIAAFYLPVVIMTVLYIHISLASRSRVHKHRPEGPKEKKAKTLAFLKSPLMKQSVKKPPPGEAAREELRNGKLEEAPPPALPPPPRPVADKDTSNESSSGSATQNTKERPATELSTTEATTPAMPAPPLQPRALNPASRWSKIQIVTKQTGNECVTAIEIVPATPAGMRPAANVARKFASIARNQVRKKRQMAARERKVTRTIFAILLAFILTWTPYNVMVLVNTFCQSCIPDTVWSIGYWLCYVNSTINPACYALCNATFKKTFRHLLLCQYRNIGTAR

[10] = tested on: wild-type mice; assay: Contextual fear conditioning, one-shock paradigm; format: in vivo, mouse; conditions: 3–30 mg/kg, measured 24 h later
In short: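 One-shock contextual conditioning used a 3 min session: 2 min habituation, one 0.4 mA shock, then 59 s before removal. Dosing was vehicle (10% Tween 80 in sterile water) or test compound at 3, 10 or 30 mg/kg IP. Mice were returned to the same chamber 24 h later, and percent time freezing was scored over 3 min.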

[11] = tested on: wild-type mice; assay: Amphetamine-induced hyperlocomotion in wild-type mice; format: in vivo, mouse; conditions: WT mice, amphetamine […] SC
[12] = as above; format: in vivo, mouse; conditions: mouse, brain, ip, WT mice

Cc1nnc2sc(C(=O)NCc3ccc(S(=O)(=O)C(F)(F)F)cc3)c(N)c2c1C [VU0467154, 5-amino-3,4-dimethyl-N-(4-((trifluoromethyl)sulfonyl)benzyl)thieno[2,3-c]pyridazine-6-carboxamide]
efficacy cooperativity factor (log β) [1]: 0.91
efficacy cooperativity factor β [1]: 8.17
effect on MK-801-induced hyperlocomotion [2]: had no effect on the time course of MK-801-induced hyperlocomotion
latency to fall [3]: did not alter the latency to fall
potentiation of ACh response (calcium response) [4]: lack of a calcium response
Tmax [5]: ~3 h
potentiation of ACh response (calcium response) [6]: lack of a calcium response
acquisition of cue-dependent fear conditioning [7]: enhanced acquisition of cue-dependent fear conditioning
Ki [8]: 98 nM
%AChmax [9]: 55%
acquisition of contextual fear conditioning behaviors [10]: dose-dependent enhancement
mean reversal of AHL ([11]; 0.3 mg/kg IP): 3.7%
mean reversal of AHL ([11]; 1 mg/kg IP): 41.6%
mean reversal of AHL ([11]; 3 mg/kg IP): 70.4%
mean reversal of AHL ([11]; 10 mg/kg IP): 81.5%
mean reversal of AHL ([11]; 30 mg/kg IP): 90.7%
concentration at 2.5 h ([12]; 0.3 mg/kg, mean Cbrain, 0.3 mg/kg IP, at 2.5 h postadministration): 24 nM
concentration at 2.5 h ([12]; 0.3 mg/kg, mean Cbrain,u, 0.3 mg/kg IP, 2.5 h, in vitro mouse fubrain 0.014): 0.3 nM
concentration at 2.5 h ([12]; 3 mg/kg, mean Cbrain, 3 mg/kg IP, at 2.5 h postadministration): 157 nM
concentration at 2.5 h ([12]; 3 mg/kg, mean Cbrain,u, 3 mg/kg IP, 2.5 h, in vitro mouse fubrain 0.014): 2.2 nM
concentration at 2.5 h ([12]; 10 mg/kg, mean Cbrain, 10 mg/kg IP, at 2.5 h postadministration): 398 nM
concentration at 2.5 h ([12]; 10 mg/kg, mean Cbrain,u, 10 mg/kg IP, 2.5 h, in vitro mouse fubrain 0.014): 5.6 nM
concentration at 2.5 h ([12]; 30 mg/kg, mean Cbrain,u, 30 mg/kg IP, 2.5 h, in vitro mouse fubrain 0.014): 8.1 nM
